PubChem BioAssay AID488820 (Broad Institute, 2010)
Active and inactive are the calls of the source.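 How the source made its calls: active means compounds raising nuclear GFP-tagged hypoxia factor signal, with fitted half-maximal dose at or below the top valid dose; inconclusive means flat response of 30 to 70% activation, or poor curve fit; inactive means the rest, including opposite-direction effects.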

Assays:
[1] = GFP-HIF1a nuclear translocation activators – imaging, U2OS HIF1a-GFP, high content, dry powder, dose response (AID 488820); conditions: U2OS HIF1a-GFP, nuclear intensity imaging; at 38 µM (top of the series)
How it was run: (§1)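 Material – U2OS cells with GFP-HIF1alpha · Amount – 2,000 cells/well · Buffer or medium – culture medium lacking phenol red · Dosing – Eight-point threefold dilution series, delivered by pin transfer · Schedule – 24 h compound exposure at 37 °C · Repeats – duplicate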

[2] = system: U2OS HIF1a-GFP, nuclear intensity imaging; test: as above
How it was run: as §1

SMILES: O=C(c1cc(-c2ccccc2)on1)N1CCC(CO)CC1
- activation [1]: -4.8% (inactive)

SMILES: CN(C)c1nc(-c2ccccn2)nnc1-c1ccccc1
- AC50 [2]: 2.94 µM

SMILES: CC(C)(C)CCNC(=O)c1cc(-c2ccccc2)on1
- activation [1]: 17.6% (inactive)

SMILES: Cc1cccc(CNC(=O)c2cc(-c3ccccc3)on2)c1
- activation [1]: 11.8% (inactive)

SMILES: c1ccc(-c2nnc(-c3ccccn3)nc2Nc2cnc3ccccc3n2)cc1
- AC50 [2]: 5.59 µM

SMILES: Cc1ccc(NC(=O)c2cc(-c3ccccc3)on2)cn1
- activation [1]: 25.1% (inactive)

SMILES: Cn1c(NC(=O)c2cc(-c3ccccc3)on2)nc2ccccc21
- activation [1]: -0.56% (inactive)

SMILES: c1ccc(-c2csc(Nc3nc(-c4ccccn4)nnc3-c3ccccc3)n2)cc1
- AC50 [2]: 10.1 µM

SMILES: CN1CCN(C(=O)c2cc(-c3ccccc3)on2)CC1
- activation [1]: 3.08% (inactive)

SMILES: Cc1cccc(NC(=O)c2cc(-c3ccccc3)on2)n1
- activation [1]: 9.15% (inactive)

SMILES: O=C(c1cc(-c2ccccc2)on1)N1CCC(N2CCCC2)CC1
- activation [1]: 12.8% (inactive)

SMILES: O=C(c1cc(-c2ccccc2)on1)N1CCC(N2CCOCC2)CC1
- activation [1]: 14.1% (inactive)

SMILES: O=C(NCCN1CCOCC1)c1cc(-c2ccccc2)on1
- AC50 [2]: 6.66 µM

SMILES: Cc1ccccc1CNC(=O)c1cc(-c2ccccc2)on1
- activation [1]: 23% (inactive)

SMILES: Cc1ccccc1CNc1nc(-c2ccccn2)nnc1-c1ccccc1
- AC50 [2]: 2.73 µM

SMILES: CN(C)CCNC(=O)c1cc(-c2ccccc2)on1
- activation [1]: 6.65% (inactive)

SMILES: Cc1ccc(CNc2nc(-c3ccccn3)nnc2-c2ccccc2)cc1
- AC50 [2]: 1.1 µM

SMILES: O=C(Nc1cn2ccccc2n1)c1cc(-c2ccccc2)on1
- activation [1]: 1.49% (inactive)

SMILES: c1ccc(-c2nnc(-c3ccccn3)nc2NCCN2CCOCC2)cc1
- AC50 [2]: 5.41 µM

SMILES: c1ccc(-c2nnc(-c3ccccn3)nc2Nc2nc3ccccc3s2)cc1
- AC50 [2]: 5.32 µM

SMILES: Cn1c(-c2ccccc2)cnc1NC(=O)c1cc(-c2ccccc2)on1
- activation [1]: -4.96% (inactive)

SMILES: c1ccc(CNc2nc(-c3ccccn3)nnc2-c2ccccc2)cc1
- AC50 [2]: 3.08 µM

SMILES: Cc1ccc(Nc2nc(-c3ccccn3)nnc2-c2ccccc2)cn1
- AC50 [2]: 7.08 µM

SMILES: c1ccc(-c2nnc(-c3ccccn3)nc2NCC2CC2)cc1
- AC50 [2]: 3.37 µM

SMILES: c1ccc(-c2nnc(-c3ccccn3)nc2NCCCN2CCOCC2)cc1
- AC50 [2]: 2.42 µM

SMILES: O=C(NCCCO)c1cc(-c2ccccc2)on1
- AC50 [2]: 6.09 µM

SMILES: O=C(Nc1ncc2ccccc2n1)c1cc(-c2ccccc2)on1
- activation [1]: 1.57% (inactive)

SMILES: O=C(NCC1CCCCC1)c1cc(-c2ccccc2)on1
- activation [1]: 18.3% (inactive)

SMILES: O=C(Nc1cnc2ccccc2c1)c1cc(-c2ccccc2)on1
- activation [1]: 5.39% (inactive)

SMILES: O=C(NC1CCc2ccccc2C1)c1cc(-c2ccccc2)on1 (stereo not drawn)
- activation [1]: 30.1% (inactive)

SMILES: CC(C)(C)CCNc1nc(-c2ccccn2)nnc1-c1ccccc1
- AC50 [2]: 3.27 µM

SMILES: O=C(NCc1ccccc1)c1cc(-c2ccccc2)on1
- activation [1]: 15.8% (inactive)

SMILES: c1ccc(-c2nnc(-c3ccccn3)nc2NCC2CCCCC2)cc1
- AC50 [2]: 0.882 µM

SMILES: Cn1c(-c2ccccc2)cnc1Nc1nc(-c2ccccn2)nnc1-c1ccccc1
- AC50 [2]: 4.31 µM

SMILES: Cc1ccc(CNC(=O)c2cc(-c3ccccc3)on2)cc1
- activation [1]: 12.8% (inactive)

SMILES: CCCCNC(=O)c1cc(-c2ccccc2)on1
- AC50 [2]: 6.16 µM

SMILES: Cc1cccc(CNc2nc(-c3ccccn3)nnc2-c2ccccc2)c1
- AC50 [2]: 0.621 µM

SMILES: CN1CCN(c2nc(-c3ccccn3)nnc2-c2ccccc2)CC1
- AC50 [2]: 5.11 µM

SMILES: O=C(Nc1nc2ccccc2s1)c1cc(-c2ccccc2)on1
- activation [1]: 12.2% (inactive)

SMILES: O=C(Nc1nc(-c2ccccc2)cs1)c1cc(-c2ccccc2)on1
- activation [1]: 4.03% (inactive)

SMILES: O=C(c1cc(-c2ccccc2)on1)N1CCN(c2ccncc2)CC1
- activation [1]: 31% (inactive)

SMILES: C=CCNc1nc(-c2ccccn2)nnc1-c1ccccc1
- AC50 [2]: 2.7 µM

SMILES: O=C(NC1Cc2ccccc2C1)c1cc(-c2ccccc2)on1
- activation [1]: 6.89% (inactive)

SMILES: OCCCNc1nc(-c2ccccn2)nnc1-c1ccccc1
- AC50 [2]: 5.73 µM

SMILES: O=C(NCCN1CCCCC1)c1cc(-c2ccccc2)on1
- activation [1]: 31.8% (inactive)

SMILES: O=C(Nc1ncc(-c2ccccc2)o1)c1cc(-c2ccccc2)on1
- activation [1]: 7.7% (inactive)

SMILES: O=C(NCCCn1ccnc1)c1cc(-c2ccccc2)on1
- AC50 [2]: 8.03 µM

SMILES: c1ccc(-c2nnc(Nc3nc(-c4ccccn4)nnc3-c3ccccc3)s2)cc1
- AC50 [2]: 7.41 µM

SMILES: c1ccc(-c2cnc(Nc3nc(-c4ccccn4)nnc3-c3ccccc3)s2)cc1
- AC50 [2]: 17.7 µM

SMILES: O=C(NCCCN1CCOCC1)c1cc(-c2ccccc2)on1
- AC50 [2]: 18.1 µM

SMILES: c1ccc(-c2nnc(-c3ccccn3)nc2N2CCN(c3ccncc3)CC2)cc1
- AC50 [2]: 2.68 µM

SMILES: O=C(Nc1ccc2ccccc2n1)c1cc(-c2ccccc2)on1
- activation [1]: -3.83% (inactive)

SMILES: O=C(c1cc(-c2ccccc2)on1)N1CCc2cccnc21
- activation [1]: -2.04% (inactive)

SMILES: O=C(NCC1CC1)c1cc(-c2ccccc2)on1
- AC50 [2]: 16.1 µM

SMILES: O=C(NCCCCO)c1cc(-c2ccccc2)on1
- AC50 [2]: 2.1 µM

SMILES: O=C(Nc1nnc(-c2ccccc2)s1)c1cc(-c2ccccc2)on1
- activation [1]: -0.482% (inactive)

SMILES: c1ccc(-c2nnc(-c3ccccn3)nc2N2CCC(N3CCOCC3)CC2)cc1
- AC50 [2]: 6.51 µM

SMILES: Cc1cccc(Nc2nc(-c3ccccn3)nnc2-c2ccccc2)n1
- AC50 [2]: 2.98 µM
